Measured values as given in ChEMBL document CHEMBL3102735, “Enhancing the pharmacodynamic profile of a class of selective COX-2 inhibiting nitric oxide donors” (Bioorg Med Chem, 2014).
Calls of active or inactive are those of the source. The rule behind the calls is not given here.

What was measured:
[1] = Oral bioavailability in Wistar rat at 10 mg/kg by LC-MS/MS analysis; type: ADME, organism-based; conditions: in vivo
Outline: (§1)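 Male Han Wistar rats, three per route, single 10 mg/kg/5 mL dose iv or po in 5% DMSO, 5% Cremophor EL, 0.1% Tween 80 in 150 mM phosphate buffer pH 7. Jugular-vein blood sampled, plasma methanol-precipitated, parent and hydroxy metabolite quantified by LC–MS/MS in positive ESI MRM mode (LLOQ 1–15 ng/mL).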

[2] = Stability of the compound in phosphate buffer saline assessed as compound remaining at pH 7.4 after 60 mins by LC-MS/MS analysis; type: physicochemical; conditions: read-out: Stability
Outline: (§2)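 1 mM DMSO stock added to 0.01 M PBS (pH 7.4) or 0.05 M simulated gastric fluid without pepsin (pH 1.5 with HCl); incubated in hybridisation oven; aliquots at 0, 30, 60, 120 min quenched with ice-cold acetonitrile containing internal standard; parent remaining (%) measured.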

Thoracic aorta = assay: Ex vivo vasorelaxant activity in Wistar rat endothelium thoracic aortic ring assessed as reduction of KCl-induced contraction in presence of guanylate cyclase inhibitor ODQ; type: functional
Outline: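 Endothelium-denuded thoracic aortic rings from male Wistar rats (250–350 g) in oxygenated Tyrode-type buffer at 37 °C, isometric tension recording. Rings precontracted with 30 mM KCl, then 3-fold increasing compound concentrations (1 nM–10 µM) added, also with 1 µM ODQ preincubated. Emax as % of KCl tone; pIC50; mean ± SE of 6–10 experiments.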

Mus musculus [3] = assay: Analgesic activity in Swiss albino mouse assessed as reduction of acetic acid-induced writhing at 20 mg/kg, po measured every 10 mins after 5 mins of administration relative to control; type: functional; set-up: scale not given: the % may be the effect or the level left
Outline: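 Male Swiss albino mice (23–25 g), compound given orally in CMC vehicle; writhing induced by 0.6% acetic acid (10 mL/kg) ip. Stretching movements counted for 10 min, starting 5 min after administration; percent reduction versus CMC-treated animals.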

[4] = Metabolic stability in Sprague-Dawley rat plasma assessed as compound remaining after 120 mins by LC-MS/MS analysis; type: ADME, cell-free; conditions: read-out: Stability
Outline: (§3)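 Compound (12 µL of 1 mM DMSO solution into 588 µL medium) incubated in PBS pH 7.4, pepsin-free SGF pH 1.5, or EDTA rat plasma. Aliquots taken at 0, 30, 60, 120 min and quenched with ice-cold acetonitrile containing internal standard; parent remaining as percent.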

[5] = Metabolic stability in Sprague-Dawley rat plasma assessed as compound remaining after 60 mins by LC-MS/MS analysis; type: ADME, cell-free; conditions: read-out: Stability; outline: as §3
J774 = assay: Selectivity index, ratio of IC50 for COX-1 to IC50 for COX-2 in mouse J774 cells; type: cell-based
Outline: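 J774 macrophages stimulated 24 h with E. coli LPS (10 µg/mL) to induce COX-2, with or without compound (0.01–10 µM); supernatant PGE2 by RIA. Triplicate wells, three experiments, percent inhibition versus control, IC50 by sigmoidal fit; selectivity as COX-1/COX-2 IC50 ratio.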

[6] = Stability of the compound in phosphate buffer saline assessed as compound remaining at pH 7.4 after 120 mins by LC-MS/MS analysis; type: physicochemical; conditions: read-out: Stability; outline: as §3
Liver = assay: Induction of nitric oxide production in Wistar rat liver homogenate assessed as nitrate level at 1 mM; type: functional, tissue-based; conditions: TDE = time-dependent effect
Rattus norvegicus = assay: Drug metabolism in Wistar rat plasma assessed as 2-(1-(4-fluorophenyl)-2-methyl-5-(4-(methylsulfonyl)phenyl)-1H-pyrrol-3-yl)-N-(2-hydroxyethyl)acetamide metabolite at 10 mg/kg, iv up to 6 hrs by LC-MS/MS analysis; type: ADME, organism-based; set-up: dose 10 mg/kg, route intravenous; conditions: in vivo; outline: as §1
[7] = Stability of the compound in simulated gastric fluid assessed as compound remaining at pH 1.5 after 30 mins by LC-MS/MS analysis; type: physicochemical; conditions: read-out: Stability; outline: as §2
[8] = target: T1, Prostaglandin G/H synthase 2 (Mus musculus, UniProt Q05769); assay: Inhibition of LPS-induced COX-2 in mouse J774 cells using arachidonic acid as substrate assessed as inhibition of prostaglandin E2 production preincubated for 15 mins followed by substrate addition measured after 30 mins by RIA; type: cell-based
T1 sequence (Q05769 whole entry): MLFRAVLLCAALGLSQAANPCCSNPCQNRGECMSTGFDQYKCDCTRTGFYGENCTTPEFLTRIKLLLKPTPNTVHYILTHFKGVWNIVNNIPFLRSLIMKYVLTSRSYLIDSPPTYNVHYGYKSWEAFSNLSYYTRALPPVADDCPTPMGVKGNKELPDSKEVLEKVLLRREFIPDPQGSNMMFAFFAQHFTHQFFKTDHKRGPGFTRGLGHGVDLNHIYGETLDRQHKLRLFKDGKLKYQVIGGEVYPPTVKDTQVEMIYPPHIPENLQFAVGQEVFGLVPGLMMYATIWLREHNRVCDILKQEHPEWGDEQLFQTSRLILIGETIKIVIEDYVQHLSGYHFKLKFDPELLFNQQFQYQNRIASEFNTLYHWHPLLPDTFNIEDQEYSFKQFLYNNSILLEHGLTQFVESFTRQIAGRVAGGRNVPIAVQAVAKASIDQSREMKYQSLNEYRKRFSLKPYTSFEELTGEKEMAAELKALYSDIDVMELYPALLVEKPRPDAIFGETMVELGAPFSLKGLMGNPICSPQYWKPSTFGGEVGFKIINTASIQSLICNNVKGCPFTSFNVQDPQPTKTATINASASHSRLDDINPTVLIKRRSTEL

Mus musculus [9] = assay: Antiinflammatory activity in Swiss albino mouse assessed as reduction in carrageenan-induced paw edema at 40 mg/kg, po relative to control; type: functional; set-up: scale not given: the % may be the effect or the level left
Outline: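 Intraplantar carrageenan, compound po in CMC; volume of right hind paw measured 4 h after carrageenan injection and compared with saline/carrageenan-treated controls; percent oedema reduction.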

[10] = target: T2, Prostaglandin G/H synthase 2 (Homo sapiens, UniProt P35354); set-up: species or system Blood
T2 sequence (P35354 whole entry): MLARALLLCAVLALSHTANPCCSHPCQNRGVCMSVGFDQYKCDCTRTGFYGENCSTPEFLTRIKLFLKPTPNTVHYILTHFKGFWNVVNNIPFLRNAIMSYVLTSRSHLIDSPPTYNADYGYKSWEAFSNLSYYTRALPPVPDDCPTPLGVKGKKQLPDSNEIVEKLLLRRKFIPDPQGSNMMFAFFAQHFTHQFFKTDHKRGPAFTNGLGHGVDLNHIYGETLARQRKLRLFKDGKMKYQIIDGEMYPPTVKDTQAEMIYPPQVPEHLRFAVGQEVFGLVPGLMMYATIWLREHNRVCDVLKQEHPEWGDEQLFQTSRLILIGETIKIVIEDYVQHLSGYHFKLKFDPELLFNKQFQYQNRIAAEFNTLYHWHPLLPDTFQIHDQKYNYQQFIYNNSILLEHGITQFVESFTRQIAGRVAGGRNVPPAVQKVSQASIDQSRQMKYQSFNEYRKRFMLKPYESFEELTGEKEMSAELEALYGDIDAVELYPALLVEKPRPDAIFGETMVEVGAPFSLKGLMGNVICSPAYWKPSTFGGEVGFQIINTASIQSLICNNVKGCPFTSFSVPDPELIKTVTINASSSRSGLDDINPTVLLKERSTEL

Mus musculus [11] = assay: Antihyperalgesic activity in Swiss albino mouse assessed as reduction in carrageenan-induced inflammation at 20 mg/kg, po after 90 mins relative to control; type: functional; set-up: scale not given: the % may be the effect or the level left

- bioavailability [1]: 24%
- remaining at 1 h [2]: 100%
- remaining at 2 h [4]: 100%
- remaining at 1 h [5]: 100%
- remaining at 2 h [6]: 100%
- Drug metabolism (Rattus norvegicus): Active
- remaining at 0.5 h [7]: 100%
- IC50 [8]: 249 nM
- IC50 [10]: 1700 nM
Compound: Cc1c(CC(=O)NCCO[N+](=O)[O-])cc(-c2ccc(S(C)(=O)=O)cc2)n1-c1ccc(F)cc1
- Activity (Thoracic aorta): inactive
- Activity (Mus musculus [3]): 77%
- Ratio IC50 (J774): > 42
- Activity (Liver): tde
- Activity (Mus musculus [9]): 10%
- Activity (Mus musculus [11]): 20%
